Assay results of several laboratories.
Lines come from different studies, so protocols differ.
Target: MAP kinase-activated protein kinase 2 (MAPKAPK2, Homo sapiens, UniProt P49137)

| SMILES | assay | setting | remaining binding [%] |
| --- | --- | --- | --- |
| CNC(=O)Nc1ccc2c(c1)[C@@]1(CC2)OC(=O)N(CC(=O)N(Cc2ccc(F)cc2)[C@@H](C)C(F)(F)F)C1=O | cell-free assay, competition with immobilised ligand | 1 µM | 100 |
| O=C(NCC1CCOCC1)c1n[nH]cc1NC(=O)c1c(F)cccc1F | binding, competition with immobilised ligand | 1 µM | 66 |
| COc1cnc(Nc2cccc(S(N)(=O)=O)c2)nc1N1CCN(c2ccccc2)C(=O)C1 | binding, competition with immobilised ligand | 1 µM | 100 |
| O=C(c1ccc(Nc2ncc(Cl)c(-c3ccc(Cl)s3)n2)cc1)N1CCC(N2CCCC2)CC1 | binding, competition with immobilised ligand | 1 µM | 100 |
| CCN1CCN(Cc2ccc(C(=O)Nc3ccc(C)c(Oc4ccc5c(c4)CC(=O)N5)c3)cc2C(F)(F)F)CC1 | binding, competition with immobilised ligand | 1 µM | 100 |
| CNC(=O)[C@@H]1CC[C@@H](n2c(-c3ccc4cnccc4c3)nc3ccc(C(=O)NCc4cccc(C(N)=O)c4)cc32)C1 | binding, competition with immobilised ligand | 1 µM | 98 |
| Nc1ncc2c(n1)-c1c([nH]c3ccc(C#CC4CC4)cc13)CCCC2 | binding, competition with immobilised ligand | 1 µM | 86 |
| Cc1cnc(Nc2ccc(C(=O)N3CCC(N4CCCC4)CC3)cc2)nc1-c1cc2ccccc2s1 | binding, competition with immobilised ligand | 1 µM | 100 |
| CN(c1nccc(-c2cnn3ncccc23)n1)C1CC1 | binding | 1 µM | 83 |
| O=C(NCCCN1CCOCC1)c1ccc(Nc2ncc(Cl)c(-c3ccc(Cl)s3)n2)cc1 | binding, competition with immobilised ligand | 1 µM | 100 |
| N[C@@H]1CCN(c2nccc(-c3cnn4ncccc34)n2)C1 | binding | 1 µM | 100 |
| Cn1nc(C(F)(F)F)cc1-c1cnc(N2CCc3cc(S(=O)(=O)Nc4c(F)cc(Cl)cc4F)cc(N4CCCC4=O)c32)nc1 | cell-free assay, competition with immobilised ligand | 1 µM | 73 |
| FC(F)(F)Oc1cccc(-c2cnc3ccc(-c4ccncc4)nn23)c1 | cell-free assay, competition with immobilised ligand | 5 µM | 100 |
| CCCOc1ccc([C@H]2[C@H](C(=O)O)[C@@H](c3ccc4c(c3)OCO4)CN2CC(=O)Nc2c(CC)cccc2CC)cc1 | cell-free assay, competition with immobilised ligand | 1 µM | 100 |
| C[C@@H](c1ccc(-n2cnc3c(N)ncnc32)cc1)N1CCc2nn(C)c(Cc3ccccc3)c2C1=O | binding, competition with immobilised ligand | 0.1 µM | 49 |
| CNCc1ccccc1-c1csc([C@H](C)Nc2nc(C)nc3cc(OC)c(OC)cc23)c1 | cell-free assay, competition with immobilised ligand | 1 µM | 80 |
| CN(C)c1nccc(-c2cnc3ncccn23)n1 | binding | 1 µM | 84 |
| NS(=O)(=O)c1cc(NC(=O)Cc2ccccc2)ccc1Oc1cccc(Cl)c1 | cell-free assay, competition with immobilised ligand | 1 µM | 100 |
| F[C@@H]1CCN(c2nccc(-c3cnn4ncccc34)n2)C1 | binding | 1 µM | 93 |
| O=C(O)c1cc(-c2ccc(C3CCNCC3)cc2)c2ccc(-c3ccc(C(F)(F)F)cc3)cc2c1 | cell-free assay, competition with immobilised ligand | 1 µM | 51 |
| CN(CCCC(F)(F)F)c1nccc(-c2cnn3ncccc23)n1 | binding | 1 µM | 100 |
| Cc1c(C(=O)O)cc(-c2ccc(C3CCNCC3)cc2)c2ccc(-c3ccc(C(F)(F)F)cc3)cc12 | binding, competition with immobilised ligand | 1 µM | 88 |
| C[C@@H]1CN(c2ccc3ncc(-c4ccc5[nH]nc(C6CC6)c5c4)n3n2)C[C@H](C)O1 | binding, competition with immobilised ligand | 0.5 µM | 89 |
